Source: ChEMBL document CHEMBL1135663, “Probing opioid receptor interactions with azacycloalkane amino acids. Synthesis of a potent and selective ORL1 antagonist” (J Med Chem, 2002)
pEC50, pKi: −log10 of the molar value. Where “and” joins values, the source holds several entries; their conditions need not be identical. Identical values can stand only once.

Experiments:
[1] = biological target: Delta-type opioid receptor (Homo sapiens, UniProt P41143); test: Binding affinity for opioid receptor type, human Opioid receptor delta 1 expressed in membrane homogenates of COS-1 or CHO cells; assay type: cell-based
Delta-type opioid receptor, sequence (P41143 whole entry): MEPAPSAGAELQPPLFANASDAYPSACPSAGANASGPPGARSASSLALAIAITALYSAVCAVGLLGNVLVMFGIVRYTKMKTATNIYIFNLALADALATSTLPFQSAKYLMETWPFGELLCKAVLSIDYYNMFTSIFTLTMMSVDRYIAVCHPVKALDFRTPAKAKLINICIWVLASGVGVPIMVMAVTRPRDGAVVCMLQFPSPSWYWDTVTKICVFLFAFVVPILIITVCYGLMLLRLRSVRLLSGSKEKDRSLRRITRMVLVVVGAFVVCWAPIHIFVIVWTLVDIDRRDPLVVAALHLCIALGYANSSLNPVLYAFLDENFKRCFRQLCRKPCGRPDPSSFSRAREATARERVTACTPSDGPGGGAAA

Mu-type opioid receptor [2] = biological target: T1, Mu-type opioid receptor (Homo sapiens, UniProt P35372); test: Binding affinity for opioid receptor type, human Opioid receptor mu 1 expressed in membrane homogenates of COS-1 or CHO cells; assay type: cell-based
T1 sequence (P35372 whole entry): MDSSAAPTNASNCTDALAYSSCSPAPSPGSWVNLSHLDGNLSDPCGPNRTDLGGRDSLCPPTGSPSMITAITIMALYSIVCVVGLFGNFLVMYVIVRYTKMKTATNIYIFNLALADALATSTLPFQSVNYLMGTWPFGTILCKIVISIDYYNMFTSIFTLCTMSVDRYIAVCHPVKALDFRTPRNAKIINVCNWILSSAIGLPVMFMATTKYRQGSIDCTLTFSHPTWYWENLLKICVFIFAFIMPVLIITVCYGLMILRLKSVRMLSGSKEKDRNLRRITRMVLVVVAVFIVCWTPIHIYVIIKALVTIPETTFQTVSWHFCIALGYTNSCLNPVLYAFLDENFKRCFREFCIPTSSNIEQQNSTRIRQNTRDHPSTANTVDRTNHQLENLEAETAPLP

[3] = biological target: T2, Kappa-type opioid receptor (Homo sapiens, UniProt P41145); test: Binding affinity for opioid receptor type, human Opioid receptor kappa 1 expressed in membrane homogenates of COS-1 or CHO cells; assay type: cell-based
T2 sequence (P41145 whole entry): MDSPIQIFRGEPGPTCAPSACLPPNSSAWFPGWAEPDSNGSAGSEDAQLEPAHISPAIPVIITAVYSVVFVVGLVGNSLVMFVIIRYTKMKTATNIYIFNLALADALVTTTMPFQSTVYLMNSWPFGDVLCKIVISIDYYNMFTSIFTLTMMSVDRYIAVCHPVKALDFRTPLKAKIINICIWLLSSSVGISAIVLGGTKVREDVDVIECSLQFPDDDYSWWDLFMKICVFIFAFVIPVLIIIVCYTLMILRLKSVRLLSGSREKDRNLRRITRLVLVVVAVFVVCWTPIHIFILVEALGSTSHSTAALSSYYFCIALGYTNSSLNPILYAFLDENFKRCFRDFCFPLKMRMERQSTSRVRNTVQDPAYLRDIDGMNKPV

Nociceptin receptor [4] = biological target: T3, Nociceptin receptor (Homo sapiens, UniProt P41146); test: Binding affinity for opioid receptor like type, human Opioid receptor like 1 expressed in membrane homogenates of COS-1 or CHO cells; assay type: cell-based
T3 sequence (P41146 whole entry): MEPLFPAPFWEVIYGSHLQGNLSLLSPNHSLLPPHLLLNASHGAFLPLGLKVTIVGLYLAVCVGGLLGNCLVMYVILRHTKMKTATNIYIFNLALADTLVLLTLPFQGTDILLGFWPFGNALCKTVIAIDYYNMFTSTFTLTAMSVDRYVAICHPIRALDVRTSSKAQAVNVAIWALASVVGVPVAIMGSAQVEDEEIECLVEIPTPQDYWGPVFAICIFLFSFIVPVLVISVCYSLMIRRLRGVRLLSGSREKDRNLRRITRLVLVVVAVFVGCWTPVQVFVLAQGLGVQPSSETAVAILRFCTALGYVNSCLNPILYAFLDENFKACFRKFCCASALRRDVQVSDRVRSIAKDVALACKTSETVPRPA

Nociceptin receptor [5] = biological target: T3, Nociceptin receptor
Mu-type opioid receptor [6] = biological target: T1, Mu-type opioid receptor; test: Maximal activation of [35S]GTP-gamma-S, binding using COS-human Opioid receptor mu 1 membranes; assay type: functional
Summary of the method: (§1)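 Membranes (5 μg) from COS cells transiently transfected with human KOR or MOR, incubated 1 h at 30 °C with 0.2 nM [35S]GTPγS, GDP and increasing ligand concentrations. Maximal activation is given as percentage of basal [35S]GTPγS binding. Mean ± SEM of at least two separate experiments, each in triplicate.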

[7] = biological target: T2, Kappa-type opioid receptor; test: Maximal activation of [35S]GTP-gamma-S, binding using COS-human Opioid receptor kappa 1 membranes; assay type: functional; summary of the method: as §1
Mu-type opioid receptor [8] = biological target: T1, Mu-type opioid receptor; test: Stimulation of [35S]GTP-gamma-S, binding using COS-human Opioid receptor mu 1 membranes; assay type: functional
Summary of the method: (§2)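 Agonist-stimulated [35S]GTPγS binding to 5 μg membranes from COS cells transiently expressing human KOR or MOR. Incubation was 1 h at 30 °C with 0.2 nM [35S]GTPγS, GDP and increasing ligand concentrations, giving concentration–response data. Mean ± SEM of at least two separate experiments, each in triplicate.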

[9] = biological target: T2, Kappa-type opioid receptor; test: Stimulation of [35S]GTP-gamma-S, binding using COS-human Opioid receptor kappa 1 membranes; assay type: functional; summary of the method: as §2

Row | Compound | pKi ([1]; cos-1) | pKi (Mu-type opioid receptor [2]; cos-1) | pKi ([3]; cos-1) | pKi (Nociceptin receptor [4]; cos-1) | Ke (Nociceptin receptor [5]) | Activity (Mu-type opioid receptor [6]) | Activity [7] | pKi [1] | pKi (Mu-type opioid receptor [2]) | pKi [3] | pKi (Nociceptin receptor [4]) | pEC50 (Mu-type opioid receptor [8]) | pEC50 [9]
1 | CC(=O)N[C@@H](CCCN=C(N)N)C(=O)N[C@H](CC1CCCCC1)C(=O)N[C@H]1C[C@H]2CCC[C@@H](C(=O)N[C@H](CCCN=C(N)N)C(=O)N[C@H](Cc3ccc(Cl)cc3)C(N)=O)N2C1=O | 4.96 | 5.57 | 5.96 | 5.67 | – | – | – | – | – | – | – | – | –
2 | CC(=O)N[C@@H](CCCN=C(N)N)C(=O)NC(CC1CCCCC1)C(=O)N[C@H]1CC[C@H]2SC[C@@H](C(=O)N[C@H](CCCN=C(N)N)C(=O)NC(Cc3ccc(Cl)cc3)C(N)=O)N2C1=O (stereo in doubt) | – | – | – | – | 400 nM | 207% | 122% and 120% | – | – | – | – | – | –
3 | CC(=O)N[C@@H](CCCN=C(N)N)C(=O)NC(CC1CCCCC1)C(=O)N[C@H]1CC[C@@H]2SC[C@H](C(=O)N[C@H](CCCN=C(N)N)C(=O)NC(Cc3ccc(Cl)cc3)C(N)=O)N2C1=O (stereo in doubt) | 6.65 | 7.28 | 7.11 | 7.47 | 40 nM | – | – | – | – | – | – | – | –
4 | CC(=O)N[C@@H](CCCN=C(N)N)C(=O)N[C@H](CC1CCCCC1)C(=O)N[C@@H](Cc1ccccc1)C(=O)N1[C@H](C(=O)N[C@H](CCCN=C(N)N)C(=O)N[C@H](Cc2ccc(Cl)cc2)C(N)=O)CC[C@@H]1C(C)(C)C | – | – | – | – | – | – | – | 5.63 | 6.43 | 6.55 | 5.77 | – | –
5 | CC(=O)N[C@@H](CCCN=C(N)N)C(=O)NC(CC1CCCCC1)C(=O)NC1CC[C@H]2CCC[C@@H](C(=O)N[C@H](CCCN=C(N)N)C(=O)NC(Cc3ccc(Cl)cc3)C(N)=O)N2C1=O (stereo in doubt) | – | – | – | – | – | 141% | 117% | 5.15 | 6.30 | 6.36 | 7.46 | 5.55 | < 6.00
6 | CC(=O)N[C@@H](CCCNC(=N)N)C(=O)N[C@H](CC1CCCCC1)C(=O)N[C@H]1CC[C@H]2CC[C@@H](C(=O)N[C@H](CCCNC(=N)N)C(=O)N[C@H](Cc3ccc(Cl)cc3)C(N)=O)N2C1=O | 5.28 | 7.12 | 6.72 | 7.36 | – | – | – | – | – | – | – | 5.85 | < 6.00
